From PubChem BioAssay
A selection: hits, their analogues and other compounds. The true share with any hit is near 1.9%.
SR-BI DiI inh – mouse SR-BI HDL lipid transfer inhibition. inhibition, % at 12.5 µM. Q61009. 320,000 tested, 0.96% active. ldlA[mSR-BI] CHO cells, DiI-HDL uptake fluorescence, 3 h;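 active = mean replicate inhibition of at least 70% and a set share of replicates each scoring 70 or more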;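 also: 0% = median of neutral control wells and 100% = median of positive control wells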
Target sequence (Q61009 whole entry, looked up): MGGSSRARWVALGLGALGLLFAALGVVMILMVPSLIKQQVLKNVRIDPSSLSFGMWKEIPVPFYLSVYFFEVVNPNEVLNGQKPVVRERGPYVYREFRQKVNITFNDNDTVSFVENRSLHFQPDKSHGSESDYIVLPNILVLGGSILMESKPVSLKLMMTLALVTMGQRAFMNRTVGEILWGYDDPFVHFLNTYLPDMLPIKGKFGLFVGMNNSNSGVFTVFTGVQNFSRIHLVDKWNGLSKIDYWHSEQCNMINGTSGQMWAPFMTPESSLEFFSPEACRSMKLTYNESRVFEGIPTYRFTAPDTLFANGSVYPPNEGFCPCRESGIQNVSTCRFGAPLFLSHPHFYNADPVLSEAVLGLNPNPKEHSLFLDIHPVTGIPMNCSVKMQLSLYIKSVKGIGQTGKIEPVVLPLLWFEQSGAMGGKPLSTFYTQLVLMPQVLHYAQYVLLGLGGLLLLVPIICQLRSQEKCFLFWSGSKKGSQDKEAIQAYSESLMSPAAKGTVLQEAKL
Neddyl block – inhibitors of human cullin neddylation. AID 651699. TR-FRET cullin neddylation, biochemical. inhibition, % at 25 µM. 360,000 tested, 0.58% active; in the data active = inhibition above about 36%
SR-BI DiI-HDL act – activators of SR-BI mediated HDL lipid uptake; CHO ldlA[mSR-BI] cells, DiI-HDL uptake fluorescence, 3 h; 100 = double the neutral-control signal; activation, % at 12.5 µM; AID 504775; 320,000 tested, 0.096% active;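 active = mean replicate activation of at least 60% and every replicate at or above 60%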;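 also: 0% = median plate neutral-control signal and 100% = twice that signal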
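material = CHO ldlA[mSR-BI] cells | medium = Ham's F12 with 0.5% BSA, HEPES 25 mM, pH 7.4 | reagent = fluorescent DiI-HDL, 10 µg/mL final | compound dosing = single-point compound dose | incubation = 3 h, 37 °C | measured by = bottom-read fluorescence, 550/595 nm | measure = HDL uptake via cellular fluorescence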
UBC13 inh – human UBC13 polyubiquitination inhibition. P61088. UBC13 polyubiquitin chain formation, TR-FRET. inhibition, % at 20 µM. 330,000 tested, 0.47% active; in the data active = inhibition above about 45%, passing the limit was not always enough
* marks the source's active call; other numbers are inactive results; ? = inconclusive; · = no result given.

SMILES | SR-BI DiI inh | Neddyl block | SR-BI DiI-HDL act | UBC13 inh
O=P(OCC1CCCO1)(OCC1CCCO1)OCC1CCCO1 (stereo not given) | -20 | -4 | 20 | ·
COc1cc(OC)cc(-c2c(-c3cccs3)c3cc(-c4ccc5c(c4)OCCO5)ccc3n2C)c1 | 78* | -37 | -78 | ?
CN(Cc1nc2ccccc2c(=O)[nH]1)C(=O)c1cc(-c2ccc(Br)cc2)nc2ccccc12 | 34 | -266 | -34 | ·
Cc1nc(N2CCCCC2)c2c(C)c(C(=O)Nc3ccc4c(c3)OCCO4)sc2n1 | 77* | -38 | -77 | 2
CC1(C(=O)NS(=O)(=O)C2CC2)CCN(C(=O)COc2ccc(Cl)cc2Cl)C1 (stereo not given) | · | -1 | · | ·
COc1ccc2sc(-c3ccc(SC)cc3)c(C#CCO)c2c1 | 65 | 39* | -65 | 21
O=C(NC(=S)NNC(=O)c1ccccc1O)c1cccs1 | 114* | 3 | -114 | 30
CC(C)(C)c1cc(C(=O)N/N=C/c2ccccc2O)n(-c2ccccc2)n1 | 100* | · | -100 | -4
O=C(NNC(=O)C1CCN(S(=O)(=O)c2ccccc2)CC1)c1ccccc1O | 83* | 27 | -83 | 12
CCN(CC)c1ccc(/C=N/NC(=O)c2ccc3nc[nH]c3c2)c(O)c1 | · | 38* | · | -14
COc1cc(OC)c2cc(C(=O)N/N=C/c3cccc(OC)c3O)[nH]c2c1 | 121* | 14 | -121 | -17
CCc1noc(C)c1C(=O)Nc1nc(-c2ccc(Cl)cc2Cl)c(C)s1 | 75* | -224 | -75 | -9
COc1ccc2c(c1)-c1c(sn(-c3ccccc3)c1=S)C(C)(C)N2 | 42 | -21 | -42 | -12
C=C1c2cccc(OC)c2O[C@H](C(=O)OCC)[C@@H]1CC(CC)CCCC (stereo not given in full) | 84* | 6 | -84 | ·
COc1cccc(-c2cc(C(F)(F)F)n3nc(C(=O)Nc4c(C)n(C)n(-c5ccccc5)c4=O)cc3n2)c1 | 78* | -20 | -78 | 2
COc1ccc2sc(-c3ccc(N(C)C)cc3)c(C#CCCO)c2c1 | 96* | · | -96 | 30
CCC(C(=O)NC1C(=O)N2C(C(=O)O)=C(CSc3nnc(C)s3)CSC12)c1ccccc1 (stereo not given) | -74 | -17 | 74* | -1
CCn1c(SCC(=O)c2ccc3c(c2)Cc2ccccc2-3)nnc1-c1ccc(N)cc1 | 77* | -19 | -77 | -6
NC(=O)c1c(NC(=O)C2CCCO2)sc2c1CCC2 (stereo not given) | -9 | 7 | 9 | 5
O=C(Nc1ccc(OC(F)(F)F)cc1)C1CCCN(C(=O)c2ccc(Cl)cc2)C1 (stereo not given) | 17 | 0 | -17 | 2
COC(=O)C[C@@H]1C[C@@H]2c3cc(NS(=O)(=O)c4ccc(F)cc4)ccc3O[C@@H]2[C@H](CO)O1 | · | 9 | · | ·
COc1ccc2c(ccc[n+]2[O-])c1 | -17 | -16 | 17 | ·
CN(C)C=Nc1ccc([N+](=O)[O-])c2ccccc12 | · | -54 | · | ·
c1ccc2nc(N3CCCC3)c(N3CCCC3)nc2c1 | 40 | 46* | -40 | 6
COC(=O)C1=C(C)NC2=C(C(=O)CC(C)(C)C2)C1c1cnn(C)c1C (stereo not given) | -10 | 40* | 10 | 4
SMILES | SR-BI DiI inh | Neddyl block | SR-BI DiI-HDL act | UBC13 inh
COc1ccc(-c2csc(C3=C(O)CN(C(C)C)C3=N)n2)cc1OC | 84* | -23 | -84 | 0
Nc1ccc2c(c1)CC(=O)c1ccccc1S2 | -15 | 2 | 15 | 5
Cc1ccc(C(=O)NNC(=O)c2cccc(S(=O)(=O)N3CCOCC3)c2)cc1 | 1 | -31 | · | -8
Cc1sc(NC(=O)c2ccco2)c(CN2CCN(c3ccc(F)cc3)CC2)c1C | 66 | 29 | -66 | 6
COCCCN(C(C)=O)c1nc(-c2ccc(OC)cc2)cs1 | 78* | -1 | -78 | 11
Cc1cccc2sc(NNC(=O)c3ccc(S(=O)(=O)N4CCc5ccccc5C4)cc3)nc12 | 125* | 17 | -125 | -74
Cc1[nH]n(-c2ccccc2)c(=O)c1N=Nc1cccc(Cl)c1 | 6 | 3 | -6 | -28
CCCOC(=O)c1c(NC(=O)/C=C/c2cnn(C)c2C)sc(C(=O)OCC)c1C | 76* | · | -76 | 26
CCCCCCN1C=C/C(=C\C=C(C#N)C#N)c2ccccc21 | 76* | 0 | -76 | -36
COc1ccc(S(=O)(=O)Nc2cc3c4c(c2)C(C)C(=O)N4CCC3)cc1OC (stereo not given) | 25 | 3 | -25 | -2
COC(=O)c1[nH]c(=O)c2ccccc2c1OCc1ccccc1 | -200 | -5 | 200* | -1
COc1ccc(Nc2nc(-c3cccs3)nc3ccccc23)cc1 | 75* | · | -75 | 12
